# Biological target: Acetylcholinesterase (Electrophorus electricus, UniProt O42275)
# Assay: Inhibition of electric eel AchE using acetylthiocholine iodide as substrate after 15 mins by Ellman's method
# Sequence of Acetylcholinesterase (Electrophorus electricus, UniProt O42275) (O42275 whole entry): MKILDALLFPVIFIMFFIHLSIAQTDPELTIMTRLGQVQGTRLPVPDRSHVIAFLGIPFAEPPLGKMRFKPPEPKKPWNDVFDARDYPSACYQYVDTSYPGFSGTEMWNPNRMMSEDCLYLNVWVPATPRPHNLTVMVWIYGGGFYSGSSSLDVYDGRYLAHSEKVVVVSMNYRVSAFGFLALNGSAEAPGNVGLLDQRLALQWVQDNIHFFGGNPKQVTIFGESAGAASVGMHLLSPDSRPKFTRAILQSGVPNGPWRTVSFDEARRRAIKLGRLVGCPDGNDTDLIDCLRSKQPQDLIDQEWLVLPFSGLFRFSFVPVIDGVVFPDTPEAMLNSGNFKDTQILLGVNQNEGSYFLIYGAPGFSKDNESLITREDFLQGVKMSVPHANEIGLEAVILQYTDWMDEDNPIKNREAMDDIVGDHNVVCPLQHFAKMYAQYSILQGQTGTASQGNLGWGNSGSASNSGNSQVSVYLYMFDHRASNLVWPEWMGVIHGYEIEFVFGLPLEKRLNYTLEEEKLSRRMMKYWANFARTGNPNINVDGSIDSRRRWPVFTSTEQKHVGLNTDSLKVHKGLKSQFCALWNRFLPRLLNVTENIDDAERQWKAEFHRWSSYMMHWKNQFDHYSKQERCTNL
row,SMILES,IC50
1,CCN(CCCCCCOc1cc(O)c2c(=O)c(-c3ccc(O)cc3)coc2c1)Cc1ccccc1,4.98 µM
2,CCN(CCCCCCOc1ccc(-c2coc3cc(OCCCCCCN(CC)Cc4ccccc4OC)cc(O)c3c2=O)cc1)Cc1ccccc1OC,3.79 µM
3,CCN(CCCCOc1ccc(-c2coc3cc(O)cc(O)c3c2=O)cc1)Cc1ccccc1OC,15.9 µM
4,CCN(CCCOc1ccc(-c2coc3cc(OCCCN(CC)Cc4ccccc4OC)cc(O)c3c2=O)cc1)Cc1ccccc1OC,0.16 µM

# Biological target: T1, Acetylcholinesterase (Rattus norvegicus, UniProt P37136)
# T1 sequence (P37136 whole entry): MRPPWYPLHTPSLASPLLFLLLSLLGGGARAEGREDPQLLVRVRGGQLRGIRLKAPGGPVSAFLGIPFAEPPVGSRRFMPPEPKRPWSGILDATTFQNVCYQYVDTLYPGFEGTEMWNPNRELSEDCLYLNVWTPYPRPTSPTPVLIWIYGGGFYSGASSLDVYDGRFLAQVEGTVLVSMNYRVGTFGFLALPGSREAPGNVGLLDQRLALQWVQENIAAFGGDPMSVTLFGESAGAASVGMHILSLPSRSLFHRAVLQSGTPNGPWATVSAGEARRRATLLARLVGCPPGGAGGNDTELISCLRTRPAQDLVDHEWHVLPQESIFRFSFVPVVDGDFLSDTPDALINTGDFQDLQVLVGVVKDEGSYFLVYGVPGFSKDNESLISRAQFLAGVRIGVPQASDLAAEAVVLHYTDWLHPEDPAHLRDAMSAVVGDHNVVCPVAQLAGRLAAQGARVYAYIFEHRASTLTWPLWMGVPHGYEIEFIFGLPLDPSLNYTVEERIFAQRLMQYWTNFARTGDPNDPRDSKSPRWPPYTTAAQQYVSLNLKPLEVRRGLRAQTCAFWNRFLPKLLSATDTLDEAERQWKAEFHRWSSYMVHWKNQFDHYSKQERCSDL
# Assay: Inhibition of rat cortex homogenate AchE using acetylthiocholine iodide as substrate after 15 mins by Ellman's method
row,SMILES,IC50
1,CCN(CCCCOc1ccc(-c2coc3cc(O)cc(O)c3c2=O)cc1)Cc1ccccc1,12.8 µM
2,COc1ccccc1CN(C)CCCOc1cc(O)c2c(=O)c(-c3ccc(O)cc3)coc2c1,13.5 µM
3,CN(CCCCCCOc1cc(O)c2c(=O)c(-c3ccc(O)cc3)coc2c1)Cc1ccccc1,4.24 µM
4,CCN(CCCCCCOc1cc(O)c2c(=O)c(-c3ccc(O)cc3)coc2c1)Cc1ccccc1,0.35 µM
5,CCN(CCCCOc1ccc(-c2coc3cc(OCCCCN(CC)Cc4ccccc4)cc(O)c3c2=O)cc1)Cc1ccccc1,0.9 µM
6,CCN(CCCCCCOc1cc(O)c2c(=O)c(-c3ccc(O)cc3)coc2c1)Cc1ccccc1OC,0.53 µM
7,CN(CCCCOc1cc(O)c2c(=O)c(-c3ccc(O)cc3)coc2c1)Cc1ccccc1,54.5 µM
8,CCN(CCCCOc1cc(O)c2c(=O)c(-c3ccc(O)cc3)coc2c1)Cc1ccccc1OC,0.83 µM
9,CN(CCCCOc1ccc(-c2coc3cc(O)cc(O)c3c2=O)cc1)Cc1ccccc1,3.79 µM
10,CCN(CCCCOc1cc(O)c2c(=O)c(-c3ccc(O)cc3)coc2c1)Cc1ccccc1,2.42 µM
11,CCN(CCCOc1cc(O)c2c(=O)c(-c3ccc(O)cc3)coc2c1)Cc1ccccc1,1.42 µM
12,CCN(CCCOc1ccc(-c2coc3cc(O)cc(O)c3c2=O)cc1)Cc1ccccc1,42.8 µM
13,CCN(CCCCCCOc1ccc(-c2coc3cc(OCCCCCCN(CC)Cc4ccccc4OC)cc(O)c3c2=O)cc1)Cc1ccccc1OC,0.51 µM
14,CCN(CCCCOc1ccc(-c2coc3cc(O)cc(O)c3c2=O)cc1)Cc1ccccc1OC,1.45 µM
15,CCN(CCCOc1ccc(-c2coc3cc(OCCCN(CC)Cc4ccccc4OC)cc(O)c3c2=O)cc1)Cc1ccccc1OC,0.21 µM

# Biological target: Amyloid-beta precursor protein (Homo sapiens) (UniProt P05067)
# Assay: Inhibition of self-induced amyloid beta (1 to 42) (unknown origin) aggregation at 25 uM after 24 hrs by thioflavin T fluorescence method
# Procedure, shortened: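 HFIP-pretreated Aβ1-42 (25 µM final) incubated with compound (10–50 µM) in 50 mM phosphate pH 7.4 for 24 h at 37 °C, wells sealed. ThT in glycine-NaOH pH 8.5 added; fluorescence ex 446/em 490 nm. DMSO 12.5% final. Percent inhibition relative to peptide without inhibitor; triplicate, mean of 3 independent experiments.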
# Sequence of Amyloid-beta precursor protein (Homo sapiens) (P05067 whole entry): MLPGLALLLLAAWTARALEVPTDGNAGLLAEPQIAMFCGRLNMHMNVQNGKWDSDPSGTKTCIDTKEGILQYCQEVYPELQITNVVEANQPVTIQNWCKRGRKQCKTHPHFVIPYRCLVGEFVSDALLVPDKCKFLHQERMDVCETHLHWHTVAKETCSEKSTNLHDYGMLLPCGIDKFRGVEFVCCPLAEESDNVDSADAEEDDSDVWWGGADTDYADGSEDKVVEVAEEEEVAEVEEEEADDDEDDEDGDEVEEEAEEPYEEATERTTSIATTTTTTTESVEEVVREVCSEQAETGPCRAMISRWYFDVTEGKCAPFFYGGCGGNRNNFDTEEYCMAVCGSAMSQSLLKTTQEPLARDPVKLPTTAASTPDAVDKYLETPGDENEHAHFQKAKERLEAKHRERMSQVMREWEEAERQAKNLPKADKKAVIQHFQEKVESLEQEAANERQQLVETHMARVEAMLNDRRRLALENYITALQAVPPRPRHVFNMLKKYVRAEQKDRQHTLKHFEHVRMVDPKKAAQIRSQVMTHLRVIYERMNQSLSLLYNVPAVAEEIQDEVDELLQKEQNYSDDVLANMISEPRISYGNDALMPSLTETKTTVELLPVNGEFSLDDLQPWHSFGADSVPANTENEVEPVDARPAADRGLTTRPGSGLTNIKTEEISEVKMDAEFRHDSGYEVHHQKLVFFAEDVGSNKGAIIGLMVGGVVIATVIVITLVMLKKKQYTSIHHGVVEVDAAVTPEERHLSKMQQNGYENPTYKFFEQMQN
row,SMILES,inhibition
1,CCN(CCCCCCOc1cc(O)c2c(=O)c(-c3ccc(O)cc3)coc2c1)Cc1ccccc1,34.3%
2,CCN(CCCCOc1ccc(-c2coc3cc(O)cc(O)c3c2=O)cc1)Cc1ccccc1OC,24.6%

# Biological target: Amyloid-beta precursor protein (Homo sapiens) (UniProt P05067)
# Assay: Induction of amyloid beta (1 to 42) (unknown origin) disaggregation assessed as reduction of Cu2+-induced amyloid beta fibril formation at 25 uM after 24 hrs by thioflavin T fluorescence method
# Set-up: scale not given: the % may be the effect or the level left
# Procedure, shortened: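 Aβ1-42 (25 µM final, HFIP-pretreated) and Cu2+ (25 µM) in HEPES pH 6.6 with 150 mM NaCl, incubated 24 h at 37 °C. Test compound (25 µM final) then added for a further 24 h at 37 °C, wells sealed. Read by ThT in glycine-NaOH pH 8.5 (ex 446/em 490 nm). DMSO 12.5% final; triplicate.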
row,SMILES,Activity
1,CCN(CCCCCCOc1cc(O)c2c(=O)c(-c3ccc(O)cc3)coc2c1)Cc1ccccc1,36.1%
2,CCN(CCCCOc1ccc(-c2coc3cc(O)cc(O)c3c2=O)cc1)Cc1ccccc1OC,39.2%

# Biological target: Acetylcholinesterase (Homo sapiens, UniProt P22303)
# Assay: Inhibition of human erythrocytes AchE using acetylthiocholine iodide as substrate after 15 mins by Ellman's method
# Sequence of Acetylcholinesterase (Homo sapiens, UniProt P22303) (P22303 whole entry): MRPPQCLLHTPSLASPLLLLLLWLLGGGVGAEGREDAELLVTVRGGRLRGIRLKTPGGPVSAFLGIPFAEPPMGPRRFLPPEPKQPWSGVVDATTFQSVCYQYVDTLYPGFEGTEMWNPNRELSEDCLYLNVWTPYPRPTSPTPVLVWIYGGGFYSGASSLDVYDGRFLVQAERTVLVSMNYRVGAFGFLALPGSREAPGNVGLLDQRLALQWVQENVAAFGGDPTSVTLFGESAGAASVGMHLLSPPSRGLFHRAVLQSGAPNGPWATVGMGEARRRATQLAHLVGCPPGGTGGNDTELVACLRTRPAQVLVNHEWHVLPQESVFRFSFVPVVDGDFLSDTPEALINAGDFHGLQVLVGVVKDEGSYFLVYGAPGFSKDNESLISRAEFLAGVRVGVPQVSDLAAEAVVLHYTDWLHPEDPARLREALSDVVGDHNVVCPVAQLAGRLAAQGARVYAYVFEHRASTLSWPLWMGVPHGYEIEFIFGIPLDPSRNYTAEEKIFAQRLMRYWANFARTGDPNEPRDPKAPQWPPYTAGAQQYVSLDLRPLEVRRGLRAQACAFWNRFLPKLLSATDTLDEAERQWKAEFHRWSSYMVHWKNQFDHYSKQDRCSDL
row,SMILES,IC50
1,CCN(CCCCCCOc1cc(O)c2c(=O)c(-c3ccc(O)cc3)coc2c1)Cc1ccccc1,5.8 µM
2,CCN(CCCCOc1ccc(-c2coc3cc(O)cc(O)c3c2=O)cc1)Cc1ccccc1OC,3.88 µM

# Biological target: Amyloid-beta precursor protein (Homo sapiens) (UniProt P05067)
# Assay: Inhibition of Cu2+-induced amyloid beta (1 to 42) (unknown origin) aggregation at 25 uM after 24 hrs by thioflavin T fluorescence method
# Procedure, shortened: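 Aβ1-42 (25 µM final, HFIP-pretreated) with an equimolar amount of Cu2+ (25 µM) in HEPES pH 6.6 with 150 mM NaCl. Incubated with or without compound (10–35 µM final) 24 h at 37 °C. ThT in glycine-NaOH pH 8.5 added, fluorescence ex 446/em 490 nm. DMSO 12.5% final. Percent inhibition relative to no-inhibitor wells; triplicate, mean of 3 independent experiments.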
row,SMILES,inhibition
1,CCN(CCCCCCOc1cc(O)c2c(=O)c(-c3ccc(O)cc3)coc2c1)Cc1ccccc1,72.1%
2,CCN(CCCCOc1ccc(-c2coc3cc(O)cc(O)c3c2=O)cc1)Cc1ccccc1OC,71.9%

# Biological target: Butyrylcholinesterase (Rattus norvegicus) (UniProt Q9JKC1)
# Assay: Inhibition of rat serum BuChE using butyrylthiocholine iodide as substrate at 50 uM after 15 mins by Ellman's method
# Procedure, shortened: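 Modified Ellman assay in phosphate buffer pH 7.4. Enzyme sources: AChE from 5% rat cortex homogenate, preincubated 5 min with iso-OMPA to block BuChE; BuChE from 25% rat serum. Substrates were acetylthiocholine or butyrylthiocholine iodide. Compounds incubated 15 min at 37 °C, then DTNB added; A405 read. IC50 derived; triplicate, 3 independent experiments; "no active" means under 5% inhibition at 50 µM.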
# Sequence of Butyrylcholinesterase (Rattus norvegicus) (Q9JKC1 as listed by the source): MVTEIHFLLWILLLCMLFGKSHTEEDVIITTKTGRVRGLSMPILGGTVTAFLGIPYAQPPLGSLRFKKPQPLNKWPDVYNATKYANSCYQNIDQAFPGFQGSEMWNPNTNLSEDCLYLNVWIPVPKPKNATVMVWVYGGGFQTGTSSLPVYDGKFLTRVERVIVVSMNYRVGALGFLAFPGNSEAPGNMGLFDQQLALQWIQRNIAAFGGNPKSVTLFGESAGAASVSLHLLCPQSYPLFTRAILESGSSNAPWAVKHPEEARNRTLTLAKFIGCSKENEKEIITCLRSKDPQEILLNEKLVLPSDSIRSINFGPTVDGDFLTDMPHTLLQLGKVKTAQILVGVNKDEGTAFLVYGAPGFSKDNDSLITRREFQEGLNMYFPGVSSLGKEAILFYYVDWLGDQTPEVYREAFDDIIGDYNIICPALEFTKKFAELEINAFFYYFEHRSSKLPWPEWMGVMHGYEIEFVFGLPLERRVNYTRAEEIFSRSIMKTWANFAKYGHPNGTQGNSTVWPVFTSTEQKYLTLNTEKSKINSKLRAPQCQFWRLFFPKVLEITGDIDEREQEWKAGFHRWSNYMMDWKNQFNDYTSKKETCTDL
row,SMILES,inhibition
1,CCN(CCCCOc1ccc(-c2coc3cc(O)cc(O)c3c2=O)cc1)Cc1ccccc1,< 5%
2,COc1ccccc1CN(C)CCCOc1cc(O)c2c(=O)c(-c3ccc(O)cc3)coc2c1,< 5%
3,CN(CCCCCCOc1cc(O)c2c(=O)c(-c3ccc(O)cc3)coc2c1)Cc1ccccc1,< 5%
4,CCN(CCCCCCOc1cc(O)c2c(=O)c(-c3ccc(O)cc3)coc2c1)Cc1ccccc1,< 5%
5,CCN(CCCCOc1ccc(-c2coc3cc(OCCCCN(CC)Cc4ccccc4)cc(O)c3c2=O)cc1)Cc1ccccc1,10.3%
6,CCN(CCCCCCOc1cc(O)c2c(=O)c(-c3ccc(O)cc3)coc2c1)Cc1ccccc1OC,< 5%
7,CN(CCCCOc1cc(O)c2c(=O)c(-c3ccc(O)cc3)coc2c1)Cc1ccccc1,8.9%
8,CCN(CCCCOc1cc(O)c2c(=O)c(-c3ccc(O)cc3)coc2c1)Cc1ccccc1OC,7.7%
9,CN(CCCCOc1ccc(-c2coc3cc(O)cc(O)c3c2=O)cc1)Cc1ccccc1,10.8%
10,CCN(CCCCOc1cc(O)c2c(=O)c(-c3ccc(O)cc3)coc2c1)Cc1ccccc1,10.4%
11,CCN(CCCOc1cc(O)c2c(=O)c(-c3ccc(O)cc3)coc2c1)Cc1ccccc1,9.9%
12,CCN(CCCOc1ccc(-c2coc3cc(O)cc(O)c3c2=O)cc1)Cc1ccccc1,11.6%
13,CCN(CCCCCCOc1ccc(-c2coc3cc(OCCCCCCN(CC)Cc4ccccc4OC)cc(O)c3c2=O)cc1)Cc1ccccc1OC,11.6%
14,CCN(CCCCOc1ccc(-c2coc3cc(O)cc(O)c3c2=O)cc1)Cc1ccccc1OC,6.7%
15,CCN(CCCOc1ccc(-c2coc3cc(OCCCN(CC)Cc4ccccc4OC)cc(O)c3c2=O)cc1)Cc1ccccc1OC,12.5%

# System: Mus musculus
# Assay: Cognition enhancing effect against scopolamine-induced memory deficit in po dosed Kunming mouse assessed as increase in latency time administered 1 hr before training followed by scopolamine challenge for 7 days measured after 24 hrs by step-down passive avoidance test
# Format: functional, organism-based
# Procedure, shortened: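 Kunming mice, six weeks old, 18–22 g, either sex, n=10 per group. Oral dosing at 2, 6, 18 or 3, 9, 27 mg/kg in vegetable oil, 1 h before training; vehicle as negative control. Scopolamine (3 mg/kg i.p., in saline) given 30 min later. Behavioural testing after 7 days of treatment. Step-down training used a 0.5 mA, 2 s foot shock. Latency measured 24 h later, cut-off 300 s; mean ± SEM.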
row,SMILES,Activity
1,CCN(CCCCCCOc1cc(O)c2c(=O)c(-c3ccc(O)cc3)coc2c1)Cc1ccccc1,Dose-dependent effect
2,CCN(CCCCOc1ccc(-c2coc3cc(O)cc(O)c3c2=O)cc1)Cc1ccccc1OC,Dose-dependent effect

# System: not listed separately
# Assay: Antioxidant activity assessed as trolox equivalent of APPH-induced radical scavenging activity at 1 to 10 uM preincubated for 15 mins followed by AAPH challenge measured every minute for 90 minutes by ORAC fluorescence assay
# Format: functional
# Procedure, shortened: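 ORAC-FL in phosphate buffer pH 7.4. Samples (1–10 µM) preincubated with fluorescein (150 nM final) 15 min at 37 °C, then AAPH (12 mM final) added. Fluorescence (ex 485/em 535 nm) read each minute for 90 min. Net AUC over blank converted to Trolox equivalents using a 1–8 µM Trolox curve. Duplicates, at least 3 independent assays.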
row,SMILES,Activity
1,CCN(CCCCOc1ccc(-c2coc3cc(O)cc(O)c3c2=O)cc1)Cc1ccccc1,0.6
2,COc1ccccc1CN(C)CCCOc1cc(O)c2c(=O)c(-c3ccc(O)cc3)coc2c1,1.05
3,CN(CCCCCCOc1cc(O)c2c(=O)c(-c3ccc(O)cc3)coc2c1)Cc1ccccc1,0.65
4,CCN(CCCCCCOc1cc(O)c2c(=O)c(-c3ccc(O)cc3)coc2c1)Cc1ccccc1,1.2
5,CCN(CCCCOc1ccc(-c2coc3cc(OCCCCN(CC)Cc4ccccc4)cc(O)c3c2=O)cc1)Cc1ccccc1,0.26
6,CCN(CCCCCCOc1cc(O)c2c(=O)c(-c3ccc(O)cc3)coc2c1)Cc1ccccc1OC,0.56
7,CN(CCCCOc1cc(O)c2c(=O)c(-c3ccc(O)cc3)coc2c1)Cc1ccccc1,1
8,CCN(CCCCOc1cc(O)c2c(=O)c(-c3ccc(O)cc3)coc2c1)Cc1ccccc1OC,1.06
9,CN(CCCCOc1ccc(-c2coc3cc(O)cc(O)c3c2=O)cc1)Cc1ccccc1,0.32
10,CCN(CCCCOc1cc(O)c2c(=O)c(-c3ccc(O)cc3)coc2c1)Cc1ccccc1,2.4
11,CCN(CCCOc1cc(O)c2c(=O)c(-c3ccc(O)cc3)coc2c1)Cc1ccccc1,1.12
12,CCN(CCCOc1ccc(-c2coc3cc(O)cc(O)c3c2=O)cc1)Cc1ccccc1,0.58
13,CCN(CCCCCCOc1ccc(-c2coc3cc(OCCCCCCN(CC)Cc4ccccc4OC)cc(O)c3c2=O)cc1)Cc1ccccc1OC,0.13
14,CCN(CCCCOc1ccc(-c2coc3cc(O)cc(O)c3c2=O)cc1)Cc1ccccc1OC,1.1
15,CCN(CCCOc1ccc(-c2coc3cc(OCCCN(CC)Cc4ccccc4OC)cc(O)c3c2=O)cc1)Cc1ccccc1OC,0.49

# Reference: ChEMBL document CHEMBL3124932, “Design, synthesis and evaluation of genistein-O-alkylbenzylamines as potential multifunctional agents for the treatment of Alzheimer's disease” (Eur J Med Chem, 2014)
